Compounds with a hit are over-represented: about 3% of the library has one in this group of screens.
iPSC survival up = hiPSC single-cell survival enhancement; 360,000 compounds, 0.044% hits; ATPlite luminescence; 100% = ROCK inhibitor wells, 0% = DMSO; survival enhancement, % at 20 µM; in the data active = survival enhancement above about 18%;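 note: cells exposed to compounds for 16 hours before the ATP read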
Granule exo inh = blocks lytic granule exocytosis. TALL-104 LAMP-1 surface exposure, flow cytometry; cells stimulated with thapsigargin and PMA. inhibition, % at 10 µM. 360,000 compounds, 0.66% hits. AID 651702;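 active = inhibition above about 55%, limit read from the data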
Apaf1 inhib = inhibitors of human Apaf-1 apoptosome. O14727. reconstituted apoptosome caspase-3 activity, DEVD-Rh110 fluorescence. inhibition, % at 20 µM. 330,000 compounds, 0.71% hits; active = inhibition of at least 40% at 20 µM;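 note: plate controls were DMSO wells for no effect and DEVD-CHO caspase inhibitor wells for full effect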
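Assay system – apoptosome proteins · Medium – Hepes buffer, pH 7.5 · Also added – cytochrome c with DEVD-Rh110 · Timing – 30 min compound preincubation, 50 min activation, room temperature · Detection – Rh110 fluorescence, excitation 480 nm, emission 540 nm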
beta cell repl = inducers of beta-cell replication in MIN6 cells; MIN6 cells proliferation, ATPlite luminescence, 48 h; cells starved in 0.2% serum; 100% = growth in 10% serum; proliferation, % at 10 µM; 330,000 compounds, 0.29% hits;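 active = compounds whose signal lies at least 3.5 SD above the mean of all wells on their plate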;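 note: 0% = DMSO-treated cells in low-serum medium and 100% = 10% serum control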
MPTP inh = permeability transition pore inhibition; 360,000 compounds, 1.4% hits; inhibition, % at 10 µM; AID 602449; isolated mouse mitochondria, Ca2+ swelling absorbance, 30 min;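 active = inhibition of 50% or more, scaled per plate between neutral and stimulator controls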;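 note: 0% = DMSO wells given calcium and 100% = 1 mM EGTA wells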
UBC13 polyUb = inhibitors of human UBC13 polyubiquitin chain formation; 330,000 compounds, 0.47% hits; P61088; TR-FRET; inhibition, % at 20 µM; in the data active = inhibition above about 45%, passing the limit was not always enough
Starred values were filed as active, the others as inactive; / = no result given.

SMILES	iPSC survival up	Granule exo inh	Apaf1 inhib	beta cell repl	MPTP inh	UBC13 polyUb
COc1ccc(CS(=O)(=O)/C(Cl)=C(/Cl)C(=O)Nc2ccc(OC)nc2)cc1	37*	84*	-2	-4	-1	2
COc1ccccc1NOC(=O)CCOc1ccccc1	2	3	/	/	0	/
O=C1CC(Sc2nnc(-c3ccccc3)o2)C(=O)N1c1ccccc1 (configuration not stated)	1	66*	9	-6	-1	-9
COC(=O)N1CCCCC1c1cc(C(=O)NCc2ccccc2)no1 (configuration not stated)	0	-4	/	/	0	/
Cc1ccc(/C=C/C(=O)N2CC(C)CC(C)C2)o1 (configuration not stated)	-2	102*	1	-4	0	-4
N#CC1(NC(=O)COC(=O)c2cc(O)c3ccccc3c2O)CCCCC1	0	61*	73*	-7	0	-17
CCOC(=O)C1=C(CC)Nc2ccccc2N=C1NC(=O)c1cc(C)on1	0	2	3	3	0	-2
N#C/C(=C/c1ccc(N2CCCCC2)o1)C(=O)Nc1ccc2ccccc2c1	-2	63*	/	/	4	/
CN1CCc2cccc3c2C1Cc1ccc(O)c(O)c1-3 (configuration not stated)	0	6	50*	-8	0	15
CCOc1ccccc1N1CCN(C(=O)c2ccc3nc(N)sc3c2)CC1	2	-1	4	2	0	6
CC(c1ccccc1)N(NC(=O)C(O)(c1ccccc1)c1ccccc1)C(=O)c1ccccc1 (configuration not stated)	9	12	6	0.0*	7	6
CC1=C(C(=O)N(C(C)C)C(C)C)CC(CC(=O)NC2CC2)C(=O)N1Cc1ccc(C(C)(C)C)cc1 (configuration not stated)	-3	-12	/	/	-1	/
N#CC1=C(N)C(C#N)(C#N)[C@H](c2ccoc2)[C@H]2CN(Cc3ccccc3)CC=C12	7	-3	59*	-3	4	-19
CCCCN(C(=O)CCOc1ccc(OCC)cc1)c1c(N)n(Cc2ccccc2)c(=O)[nH]c1=O	0	-17	/	/	0	/
CCN(CC(=O)Nc1c(F)cccc1F)C(=O)CNC(=O)c1ccc(Br)o1	0	2	0	0	0	-2
O=C(CC(=O)c1c(F)cccc1Cl)c1ccccc1O	0	-11	14	-4	1	-5
C[C@H](O)[C@@H]1CN2CCc3c([nH]c4ccccc34)[C@@H]2C[C@@H]1N(C)C(=O)Nc1cccc2ccccc12	0	74*	/	/	2	/
C[C@@H]1CCCCO[C@@H](CN(C)S(=O)(=O)c2cccs2)[C@@H](C)CN([C@H](C)CO)C(=O)c2cc(NS(=O)(=O)c3ccccc3)ccc2O1	22*	2	/	/	0	/
CC(C)(C)NC(=S)NNC(=O)[C@H]1C[C@@H]1c1ccccc1	1	1	-17	-2	3	1
COc1cccc(NC(=S)Nc2cccc3ccccc23)c1	-1	0	94*	-8	2	-37
O=C(OCc1nc2ccccc2s1)c1ccccc1O	0	-3	9	1	0	1
CC(C)N(C)S(=O)(=O)c1ccc(NC(=O)CSC(=S)N2CCCC2)cc1	0	-6	10	7	-1	-4
COc1cc(CC(CC(=O)O)CC(C)OCc2ccccc2)cc(OC)c1 (configuration not stated)	20*	-5	12	2	0	-5
COc1ccc(N=C2S/C(=C\c3ccc(Cl)c([N+](=O)[O-])c3)C(=O)N2CCN(C)C)cc1	14	73*	21	-6	-2	33
COc1ccc(NC(=O)c2cc3ccc(O)cc3o/c2=N\O)cc1	-1	66*	9	-5	0	-7
SMILES	iPSC survival up	Granule exo inh	Apaf1 inhib	beta cell repl	MPTP inh	UBC13 polyUb
N=C1S/C(=C\c2ccc(-c3cccc(Cl)c3)o2)C(=O)N1c1nccs1	-4	73*	/	/	15	/
O=c1c(O[C@H]2O[C@@H](CO)[C@H](O)[C@@H](O)[C@@H]2O)c(-c2ccc(O)cc2)oc2cc(O)cc(O)c12	4	68*	1	0	1	-13
O=C(OCc1ccc(Br)cc1)c1cnc(Cl)c(Cl)c1	0	61*	16	0	0	2
Cc1ccc(CCN2CC(C(=O)NCCCN3CCCCCC3)CC2=O)cc1 (configuration not stated)	22*	-2	15	-2	0	22
COCCCNC(=O)CC1C[C@H](C(=O)N2CCCCC2)[C@@]2(CCc3ccccc3)c3[nH]c4ccc(OC)cc4c3CCN2C1=O (some centres not stated)	-2	1	17	/	0	/
COc1ccc(S(=O)(=O)N2CCOC23CCN(C(=O)c2ccccc2Br)CC3)cc1	0	1	6	-3	0	2
COc1cc(C(Nc2ccccn2)c2ccc3ccc(C)nc3c2O)cc(OC)c1O (configuration not stated)	-5	105*	5	-6	3	-9
c1ccc(-c2c(-c3ccccc3)n(Cc3ccco3)c3ncnc(NCCCn4ccnc4)c23)cc1	-3	6	42*	-7	-4	21
C=CC[C@@H](Cc1ccc(F)cc1)C(=O)OC[C@H]1CCCN1C(=O)[C@H](CC=C)CC(=O)N[C@H](CO)Cc1ccccc1	-2	-15	31	-5	1	-1
NC(=O)c1ccsc1N	/	/	0	-4	/	-2
Nc1c(Cl)ncnc1NCCO	0	-1	-10	-2	0	6
CCN1CCN(c2ccc(S(=O)(=O)N3CCCCC3)cc2NC(=O)Cc2ccc(Cl)c(Cl)c2)CC1	0	56*	29	-7	14	17
COCCN(CC(=O)Nc1cccc(C)c1C)C(=O)C1CCN(S(=O)(=O)c2ccccc2)CC1	-2	0	/	/	0	/
CCOc1cc(CNc2ccc(N(C)C)cc2)cc(Br)c1OCC(=O)NC(C)(C)C	1	5	44*	-6	0	-8
COc1cc(/C=N/NC(=S)NC2CC3C=CC2C3)cc(OC)c1OC (configuration not stated)	1	-12	20	-2	3	-3
CCSc1nc2cc(OC)c(OC)cc2c(=O)n1CCc1ccccc1	0	-1	7	-4	0	7
Cc1ccc(CNC(=O)c2c(-c3ccccc3)sc3ccccc23)o1	-3	-4	20	-2	0	10
O=S(=O)(Nc1ccc(O)c2ccccc12)c1ccc(Br)cc1	/	/	57*	-4	/	-23

Bioassay records deposited in PubChem by several laboratories.
